From ChEMBL document CHEMBL4834420, “Projected Dose Optimization of Amino- and Hydroxypyrrolidine Purine PI3Kδ Immunomodulators” (J Med Chem, 2021)

What was measured:
[1] = Inhibition of adenosine transporter in human HeLa cells assessed as reduction in [3H]adenosine uptake preincubated for 30 mins followed by [3H]adenosine addition and measured after 60 mins; type: cell-based
[2] = Apparent permeability in pig LLC-PK1 cells; type: ADME, cell-based, Sus scrofa
[3] = Half-life in Beagle dog; type: ADME, Canis lupus familiaris; details: in vivo
[4] = biological target: T1, Phosphatidylinositol 4,5-bisphosphate 3-kinase catalytic subunit delta isoform (Homo sapiens, UniProt O00329); assay: Inhibition of PI3Kdelta in human whole blood assessed as reduction in antihuman IgE antibody-stimulated CD63 expression preincubated for 30 mins followed by antihuman IgE antibody stimulation and measured after 20 mins by FACS analysis; type: tissue-based
T1 sequence (O00329 whole entry): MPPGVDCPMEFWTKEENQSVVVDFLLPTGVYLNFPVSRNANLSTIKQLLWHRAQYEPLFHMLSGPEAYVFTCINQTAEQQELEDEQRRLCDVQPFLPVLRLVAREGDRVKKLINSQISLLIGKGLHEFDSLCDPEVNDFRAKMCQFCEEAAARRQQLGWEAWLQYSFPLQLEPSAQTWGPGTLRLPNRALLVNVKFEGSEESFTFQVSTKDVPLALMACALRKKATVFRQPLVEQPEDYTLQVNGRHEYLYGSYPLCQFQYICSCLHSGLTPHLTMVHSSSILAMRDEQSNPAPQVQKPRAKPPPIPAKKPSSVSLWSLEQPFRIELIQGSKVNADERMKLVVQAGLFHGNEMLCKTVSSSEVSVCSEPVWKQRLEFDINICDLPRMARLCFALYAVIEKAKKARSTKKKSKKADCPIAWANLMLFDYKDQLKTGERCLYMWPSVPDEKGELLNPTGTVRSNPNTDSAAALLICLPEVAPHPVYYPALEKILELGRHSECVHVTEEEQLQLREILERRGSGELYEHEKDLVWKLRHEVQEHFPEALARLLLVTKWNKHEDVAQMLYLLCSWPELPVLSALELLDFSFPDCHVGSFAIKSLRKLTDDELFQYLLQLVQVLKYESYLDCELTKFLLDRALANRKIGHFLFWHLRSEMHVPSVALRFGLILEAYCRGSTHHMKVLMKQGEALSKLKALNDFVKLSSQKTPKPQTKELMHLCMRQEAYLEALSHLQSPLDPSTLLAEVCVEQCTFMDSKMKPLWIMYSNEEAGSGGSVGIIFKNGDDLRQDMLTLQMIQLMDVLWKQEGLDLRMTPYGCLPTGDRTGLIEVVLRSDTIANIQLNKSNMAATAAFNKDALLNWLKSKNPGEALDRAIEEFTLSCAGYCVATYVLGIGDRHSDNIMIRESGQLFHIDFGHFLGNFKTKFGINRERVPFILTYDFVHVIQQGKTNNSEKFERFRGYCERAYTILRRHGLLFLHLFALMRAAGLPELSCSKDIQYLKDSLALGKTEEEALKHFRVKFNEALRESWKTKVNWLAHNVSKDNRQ
Summary of the method: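 Blood from healthy human volunteer donors, pre-incubated with compound (DMSO, varying concentrations) for 30 min at 37 °C. Basotest reagent B added for 30 min at 37 °C, then goat anti-human IgE (50 ng/mL in reagent A before addition) for 20 min at 37 °C. Stopped on ice, stained for CD63/IgE/CD203c/CD45 (20 min, 4 °C), RBC-lysed, and read by flow cytometry. IgE+ basophils gated, CD63+ scored; IC50 from sigmoidal fit of % inhibition.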

[5] = biological target: T2, Phosphatidylinositol 4,5-bisphosphate 3-kinase catalytic subunit delta isoform (Mus musculus, UniProt O35904); assay: Inhibition of mouse PI3Kdelta
T2 sequence (O35904 whole entry): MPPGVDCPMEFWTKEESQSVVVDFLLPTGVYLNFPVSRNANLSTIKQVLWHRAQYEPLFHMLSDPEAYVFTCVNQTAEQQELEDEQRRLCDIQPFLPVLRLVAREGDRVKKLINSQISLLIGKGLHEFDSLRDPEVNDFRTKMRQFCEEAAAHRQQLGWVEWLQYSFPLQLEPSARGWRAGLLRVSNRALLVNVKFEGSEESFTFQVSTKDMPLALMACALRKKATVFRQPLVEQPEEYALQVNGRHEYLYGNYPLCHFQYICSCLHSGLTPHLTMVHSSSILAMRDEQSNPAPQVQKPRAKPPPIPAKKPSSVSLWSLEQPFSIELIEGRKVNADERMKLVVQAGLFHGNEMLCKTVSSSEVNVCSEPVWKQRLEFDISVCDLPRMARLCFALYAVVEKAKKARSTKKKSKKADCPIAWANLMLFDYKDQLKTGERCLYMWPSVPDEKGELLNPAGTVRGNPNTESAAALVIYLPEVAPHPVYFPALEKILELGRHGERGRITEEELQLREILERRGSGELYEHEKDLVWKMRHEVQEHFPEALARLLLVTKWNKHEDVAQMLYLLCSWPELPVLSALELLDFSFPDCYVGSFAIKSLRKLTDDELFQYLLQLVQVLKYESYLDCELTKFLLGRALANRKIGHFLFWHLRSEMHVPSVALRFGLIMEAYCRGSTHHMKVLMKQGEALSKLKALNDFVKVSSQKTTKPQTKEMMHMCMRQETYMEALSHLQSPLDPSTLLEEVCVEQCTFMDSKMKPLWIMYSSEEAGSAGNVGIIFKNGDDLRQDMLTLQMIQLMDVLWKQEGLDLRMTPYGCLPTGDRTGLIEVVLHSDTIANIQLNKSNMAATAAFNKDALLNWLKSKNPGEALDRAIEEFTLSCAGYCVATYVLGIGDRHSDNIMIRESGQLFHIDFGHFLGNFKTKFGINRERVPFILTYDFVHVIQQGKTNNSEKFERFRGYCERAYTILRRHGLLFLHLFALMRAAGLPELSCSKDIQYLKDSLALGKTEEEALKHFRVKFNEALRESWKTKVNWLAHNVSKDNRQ

[6] = Intrinsic clearance in rat hepatocytes; type: ADME, cell-based, Hepatocyte; details: read-out: CLH
[7] = Intrinsic clearance in C57BL/6 mouse at 1 mg/kg, iv or 3 mg/kg, po; type: ADME, organism-based; details: in vivo
[8] = biological target: ATP-dependent translocase ABCB1 (Homo sapiens, UniProt P08183); assay: Inhibition of PGP (unknown origin)
Sequence of ATP-dependent translocase ABCB1 (P08183 whole entry, canonical isoform): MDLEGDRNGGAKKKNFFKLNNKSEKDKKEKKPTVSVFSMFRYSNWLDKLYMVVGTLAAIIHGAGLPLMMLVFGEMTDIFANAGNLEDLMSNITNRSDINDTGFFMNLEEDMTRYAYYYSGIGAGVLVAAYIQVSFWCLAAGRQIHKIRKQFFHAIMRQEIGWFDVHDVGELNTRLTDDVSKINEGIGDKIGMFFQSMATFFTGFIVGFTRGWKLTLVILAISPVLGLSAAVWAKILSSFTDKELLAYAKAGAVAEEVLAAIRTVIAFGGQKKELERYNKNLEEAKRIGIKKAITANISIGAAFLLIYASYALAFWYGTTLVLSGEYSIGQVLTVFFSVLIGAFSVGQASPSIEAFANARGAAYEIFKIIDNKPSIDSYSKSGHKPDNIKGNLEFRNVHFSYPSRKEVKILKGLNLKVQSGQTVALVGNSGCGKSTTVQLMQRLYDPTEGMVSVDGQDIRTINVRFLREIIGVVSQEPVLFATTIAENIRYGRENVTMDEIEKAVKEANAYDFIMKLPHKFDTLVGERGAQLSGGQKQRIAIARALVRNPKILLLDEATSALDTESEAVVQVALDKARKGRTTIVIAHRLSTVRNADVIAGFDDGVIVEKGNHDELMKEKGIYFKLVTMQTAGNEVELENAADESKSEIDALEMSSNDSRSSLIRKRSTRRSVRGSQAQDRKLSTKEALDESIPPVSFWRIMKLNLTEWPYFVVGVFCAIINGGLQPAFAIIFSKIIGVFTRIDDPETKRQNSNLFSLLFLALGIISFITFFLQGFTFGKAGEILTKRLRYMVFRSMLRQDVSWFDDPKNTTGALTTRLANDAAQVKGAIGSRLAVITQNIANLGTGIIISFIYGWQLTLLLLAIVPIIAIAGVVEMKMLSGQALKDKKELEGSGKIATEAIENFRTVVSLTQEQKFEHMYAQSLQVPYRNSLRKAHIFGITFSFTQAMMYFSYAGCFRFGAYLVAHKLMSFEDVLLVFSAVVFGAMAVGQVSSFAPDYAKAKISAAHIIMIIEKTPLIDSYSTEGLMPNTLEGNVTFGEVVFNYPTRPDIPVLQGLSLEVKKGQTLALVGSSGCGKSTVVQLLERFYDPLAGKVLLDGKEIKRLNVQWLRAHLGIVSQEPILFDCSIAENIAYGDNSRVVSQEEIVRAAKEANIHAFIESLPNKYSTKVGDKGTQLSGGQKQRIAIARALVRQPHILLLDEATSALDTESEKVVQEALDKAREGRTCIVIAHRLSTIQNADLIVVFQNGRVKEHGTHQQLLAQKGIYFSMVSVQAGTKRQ

[9] = biological target: T3, Phosphatidylinositol 4,5-bisphosphate 3-kinase catalytic subunit delta isoform (Mus musculus) (UniProt O35904); assay: Inhibition of PI3Kdelta in Foxp3-GFP C57BL/6 mouse assessed as reduction in Treg population administered upto 7 days; details: dose 30-100 mg/kg, time day <=7
T3 sequence (whole entry): T2 sequence (O35904 whole entry)
Summary of the method: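 C57BL/6 Foxp3-GFP reporter mice were dosed at 30 and 100 mg/kg/day for up to 7 days. Treg population was monitored by bioluminescence imaging 10 min after ip injection of 3 mg luciferin. Radiance was quantified as photons/s/cm²/steradian. Diphtheria toxin served as a positive control.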

[10] = Cmax in C57BL/6 mouse at 100 mg/kg; type: ADME, organism-based; design: dose 100 mg/kg; details: in vivo
[11] = Plasma protein binding in Brown Norway rat at 10 mg/kg, po; type: ADME, organism-based; details: read-out: PPB (converted)

IC50 [1]: 5000 nM
Papp [2]: 22 ×10⁻⁶ cm/s
half-life [3]: 4.3 h
IC50 [4]: 50 nM
IC50 [5]: 2.2 nM
CLint scaled [6]: < 2 mL/min/kg
CL [7]: 10 mL/min/kg
inhibition (INH) [8]: Not Active
Activity [9]: Dose-Dependent Effect
Cmax [10]: 33 µM
fraction unbound [11]: 0.59
SMILES: CCn1c(-c2cnc(C)nc2)nc2c(N[C@H]3CCN(C(=O)C4CC4)C3)ncnc21
